“And” between values parts separate entries of the source, which are not always exact repeats. Equal values may be shown once.
How the values were obtained:
brain 5-HT1A receptors [1] = assay: PET imaging of [18F]S14506 in monkey; assay type: in vivo, rhesus monkey; settings: absence of radioactivity accumulation in skull
Plasma protein binding = assay type: in vitro ADME; settings: rat plasma
[2] = Distribution between blood components; assay type: in vitro ADME; settings: rat, without hematocrit correction
Summary of the method: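 [18F]-labelled test compound (0.8 μCi) added to heparinized rat whole blood (from cardiac puncture) in duplicate tubes and incubated at room temperature for 27 min. Blood centrifuged at 1800 × g for 3 min, plasma separated, and all fractions γ-counted. Percent radioactivity in plasma and in cells reported without hematocrit correction.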

[3] = Ex vivo biodistribution and radiometabolite composition of [18F]S14506 in rat; parameters: species or system Sprague-Dawley rat
[4] = Effect of cyclosporin A on rat plasma and brain levels of [18F]S14506; assay type: in vivo; settings: 30 min after administration
[5] = Stability in sodium phosphate buffer; assay type: physicochemical; settings: sodium phosphate buffer (0.15 M), room temperature, 2.5 h
5-HT1A receptors = settings: cited from earlier work
brain 5-HT1A receptors [6] = molecular target: T1, brain 5-HT1A receptors (Rattus norvegicus, UniProt P19327); assay: PET imaging of [11C]S14506 in rat; assay type: in vivo, Sprague-Dawley rat; settings: i.v.
T1 sequence (P19327 1-422): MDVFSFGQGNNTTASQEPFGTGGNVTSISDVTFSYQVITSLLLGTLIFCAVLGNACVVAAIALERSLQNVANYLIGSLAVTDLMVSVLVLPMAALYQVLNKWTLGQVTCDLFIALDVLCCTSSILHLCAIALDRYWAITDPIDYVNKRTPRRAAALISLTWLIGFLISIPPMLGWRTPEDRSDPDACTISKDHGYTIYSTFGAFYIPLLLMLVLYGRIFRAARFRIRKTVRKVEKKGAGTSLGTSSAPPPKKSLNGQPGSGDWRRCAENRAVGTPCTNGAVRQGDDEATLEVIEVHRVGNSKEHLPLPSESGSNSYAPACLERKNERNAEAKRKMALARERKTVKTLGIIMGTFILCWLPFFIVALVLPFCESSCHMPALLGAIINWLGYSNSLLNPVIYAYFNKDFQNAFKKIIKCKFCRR

brain 5-HT1A receptors [7] = assay: PET imaging of [11C]S14506 in monkey; assay type: in vivo, rhesus monkey
Stability in whole blood = assay type: in vitro ADME; settings: rat whole blood in vitro, 125 min, room temperature
[8] = Emergence of radiometabolites in monkey plasma; assay type: in vivo, rhesus monkey; settings: over the PET study
human 5-HT1A receptors = settings: recombinant Chinese hamster ovary cells, room temperature; cited from earlier work

Compound: COc1ccc2cccc(N3CCN(CCNC(=O)c4ccc([18F])cc4)CC3)c2c1 [[^18F]S14506]
- radiodefluorination (brain 5-HT1A receptors [1]): not radiodefluorinated
- free in plasma (plasma protein binding) (Plasma protein binding): 0.61%
- whole blood distribution to cellular components [2]: 25.8%
- whole blood distribution to plasma [2]: 74.2%
- Composition (%) of radioactivity, Cerebellum ([3]; 30 min after administration of [18F]S14506, n = 1 rat): 93.9%
- Composition (%) of radioactivity, Remainder of brain ([3]; 30 min after administration of [18F]S14506, n = 2 rats): 97.2 ± 0.20%
- Composition (%) of radioactivity, Plasma ([3]; 30 min after administration of [18F]S14506, n = 3 rats (mean ± SD)): 38.6 ± 0.17%
- [18F]S14506 concentration (%SUV), Remainder of brain ([4]; Control): 141 %SUV
- [18F]S14506 concentration (%SUV), Remainder of brain ([4]; Cyclosporin A treated (50 mg/kg, i.v.)): 211 %SUV
- stability to incubation in buffer [5]: stable

Compound: WAY-100635
- Kd (5-HT1A receptors; read-out: Kd, 5-HT1A receptor affinity): 0.1 nM

Compound: [11CH3]Oc1ccc2cccc(N3CCN(CCNC(=O)c4ccc(F)cc4)CC3)c2c1 [[^11C]S14506]
- peak whole brain radioactivity (brain 5-HT1A receptors [6]; rat pre-treated with cyclosporin A 25 mg/kg): ~ 310 % SUV
- peak whole brain radioactivity (brain 5-HT1A receptors [6]; rat pre-treated with cyclosporin A 50 mg/kg): ~ 350 % SUV
- peak whole brain radioactivity (brain 5-HT1A receptors [6]; rat, baseline, at 2 min): 210 % SUV and ~ 210 % SUV
- peak brain radioactivity (brain 5-HT1A receptors [7]; monkey pre-treated with tariquidar 4 mg/kg, i.v., 30 min before): 240 % SUV and ~ 240 % SUV
- peak whole brain radioactivity (brain 5-HT1A receptors [7]; monkey, baseline, i.v., at 7 min): ~ 170 % SUV
- unchanged radioligand after incubation with whole blood (Stability in whole blood): > 99.5%
- free in plasma (plasma protein binding) (Plasma protein binding): 0.52%
- whole blood distribution to cellular components [2]: 40.9%
- whole blood distribution to plasma [2]: 59.1%
- maximal share of the second (minor) radiometabolite in plasma radioactivity [8]: ≤ 3.1%

Compound: COc1ccccc1N1CCN(CCCCn2ncc(=O)n(C)c2=O)CC1 [[^11C]CUMI-101, [O-methyl-^11C]2-(4-(4-(2-methoxyphenyl)piperazin-1-yl)butyl)-4-methyl-1,2,4-triazine-3,5(2H,4H)dione]
- Ki (5-HT1A receptors; read-out: Ki, 5-HT1A receptor affinity): 0.15 nM

Compound: COc1ccc2cccc(N3CCN(CCNC(=O)c4ccc(F)cc4)CC3)c2c1 [S14506, 1-[2-(4-fluorobenzoylamino)ethyl]-4-(7-methoxynaphthyl)piperazine, reference compound]
- time required for a 50% decrease in cerebellar radioactivity (brain 5-HT1A receptors [7]; monkey, cerebellar time-activity curves (non-specific binding)): > 32 min
- off rate from human 5-HT1A receptors (human 5-HT1A receptors): 0.029 min⁻¹

Source: article PMC2908029 (Current radiopharmaceuticals, 2010)
